Hits are enriched below; roughly 2.1% of the tested compounds scored in any of these assays.
SF1 activator = SF-1 (human) activation. CHO-K1 Gal4-SF-1 LBD luciferase reporter; % increase over DMSO SF-1-specific signal. activation, % at 10 µM. hit rate 1.9% among 65,000;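 active = activation above the mean activation of all tested compounds plus 3 SD, cut at about 50% in these data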
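Material: Transient Gal4-SF-1 LBD reporter, CHO-K1 | Input: 4,000 cells/well | Dosing: One dose, 10 µM compound, 1% DMSO | Incubation: 20 h compound treatment, 37 °C | Detection: SteadyLite luciferase luminescence | Evaluation: Percent activation relative to DMSO median and mock-transfected background | Benchmarks: DMSO-treated SF-1-transfected cells as negative, DMSO-treated mock-transfected cells lacking SF-1 as background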
RORa activator = RORA (human) activation. activation, % at 10 µM. P35398. CHO-K1 Gal4-RORA LBD luciferase reporter, luminescence; percent increase over mock-subtracted basal signal. hit rate 1.5% among 65,000;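 active = activation above the mean of all tested compounds plus 3 SD, cut at about 49% in these data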;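 note: 0% = DMSO-treated RORA cells and 100% = added signal equal to DMSO minus mock-transfected cells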
Target sequence (P35398 whole entry, looked up, the tested form may be a part): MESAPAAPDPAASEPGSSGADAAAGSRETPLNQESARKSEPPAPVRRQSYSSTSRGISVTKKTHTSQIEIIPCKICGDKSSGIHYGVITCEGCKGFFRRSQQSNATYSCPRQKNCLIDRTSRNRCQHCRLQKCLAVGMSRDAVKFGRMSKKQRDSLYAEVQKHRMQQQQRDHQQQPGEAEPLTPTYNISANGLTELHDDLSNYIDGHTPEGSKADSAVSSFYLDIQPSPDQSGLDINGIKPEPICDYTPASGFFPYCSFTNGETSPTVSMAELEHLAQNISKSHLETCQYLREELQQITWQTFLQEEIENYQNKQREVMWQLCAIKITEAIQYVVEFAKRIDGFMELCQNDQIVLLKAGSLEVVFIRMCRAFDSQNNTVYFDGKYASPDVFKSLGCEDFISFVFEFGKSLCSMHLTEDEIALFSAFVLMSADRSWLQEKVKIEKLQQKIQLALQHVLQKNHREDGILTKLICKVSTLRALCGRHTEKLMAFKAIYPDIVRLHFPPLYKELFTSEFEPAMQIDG
Ec RNAP inh = Escherichia coli RNA polymerase inhibition; P0A8V2; E. coli RNA polymerase, fluorescence transcription assay; inhibition, %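 (tested at 10 µM)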; hit rate 0.2% among 62,000; in the data active = inhibition above about 20%;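 note: 0% = enzyme without compound and 100% = no enzyme blank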
MT1-MMP txn act = activates MT1-MMP transcription; HT1080 MT1-MMP promoter luciferase reporter, luminescence, overnight; stronger effect = higher value; activation factor at 10 µM; hit rate 0.16% among 86,000;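 active = activation factor of at least 2 for MT1-MMP transcription at 10 µM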
TNAP act DEA = human TNAP activation, intermediate phosphate acceptor; P05186; AID 813; purified TNAP, CDP-star luminescence, 100 mM DEA, 30 min; stronger effect = higher value; scale: 0 levamisole-inhibited, 1 vehicle-only enzyme; 64,000 tested, under 10 active; activation factor at 20 µM;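 active = activation factor of at least 2 at 20 µM, relative to controls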
Starred values were filed as active, the others as inactive; · = not tested or not shown.

SMILES	SF1 activator	RORa activator	Ec RNAP inh	MT1-MMP txn act	TNAP act DEA
COc1cccc(-c2nnc3sc(-c4ccco4)nn23)c1	50*	34	4	1.4	0.9
O=C(Nc1nnc(COc2ccc(F)cc2)s1)c1cccs1	15	13	5	0.9	1
O=C(Nc1nnc(CCc2ccccc2)s1)c1ccco1	32	54*	7	1.3	0.9
Cc1ccc2nc(SC(C)C(=O)N3CCCC3)[nH]c2c1 (stereo unspecified)	28	22	-10	1.5	0.9
CCC(=O)N1CCN(c2ccc(NC(=O)c3cc4ccccc4o3)cc2)CC1	·	·	·	1	·
Fc1ccccc1Cn1nnc2c(-n3ccnc3)ncnc21	2	-31	-3	1	0.9
C=CCN1C=CC(=C/C=C(/C#N)C(=O)OCC)C=C1	·	·	·	1.3	·
C#CCN(Cc1ccccc1)C(=O)/C=C/c1ccccc1	·	·	·	1.2	·
Nc1c(C(=O)Nc2ccc3c(c2)OCCO3)nnn1CCc1ccccc1	92*	142*	6	1.1	0.8
O=C(CSc1ncnc2ccccc12)N1CCCC1	18	55*	-6	1.4	1
C[C@@H](C(=O)Nc1ccc2ccccc2c1)[C@H]1C[C@]1(C)[C@H](NC(=O)Oc1ccc(F)cc1)c1ccccc1	·	·	·	1.3	·
Cc1ccc(OCc2nc(-c3ccccn3)no2)c(Br)c1	-36	-43	1	·	0.9
CCOC(=O)c1ccccc1NC(=O)CSc1nc2ccccc2o1	4	-9	0	1.1	0.9
CCN=c1scc(C)n1/N=C/c1ccsc1	70*	69*	3	1.5	1
COc1ccc2nc(NC(=O)c3ccc4ncsc4c3)sc2c1	61*	54*	10	1.6	1
Cc1ccc(C(=O)N2CCOCC2)cc1Cl	4	17	0	1.3	0.9
O=C(Nc1ccc(CN2CCOCC2)cc1)c1ccccc1F	·	·	·	1.6	·
C=CCNc1oc(-c2ccc(OC)cc2)nc1C#N	57*	10	2	1.3	0.9
COC(=O)c1ccc(NC(=O)Cc2ccccc2)cc1	71*	39	·	1.2	0.9
COC(=O)Nc1ccc(OCc2ccccc2)cc1	72*	32	11	1.2	0.9
c1ccc2[nH]c(-c3ccnc4ccccc34)nc2c1	30	22	4	1.6	1
CCCCn1c(SCC(=O)Nc2nnc(C)s2)nc2c1c(=O)n(C)c(=O)n2C	23	-12	31*	1	1
COc1cccc(CNc2ccc3c(c2)CCC3)c1	·	·	·	1.5	·
O=C(CCn1nc(-c2ccccc2)ccc1=O)N1CCOCC1	1	-5	7	1.3	0.9
CCOc1ccc(-c2nnc(-c3cccs3)o2)cc1OCC	17	53*	1	1.4	0.9
SMILES	SF1 activator	RORa activator	Ec RNAP inh	MT1-MMP txn act	TNAP act DEA
O=C(Nc1ccc(N2CCOCC2)cc1)c1cc2ccccc2o1	47	74*	-8	1.6	0.8
Oc1c(Cl)cc(Cl)cc1CNc1ccc(Br)cn1	20	-5	9	1.1	0.8
CC(C)CC(=O)Nc1ccc(-c2cn3ccsc3n2)cc1	52*	52*	·	0.6	0.9
CCCc1nnc(NC(=O)c2cccc(OC)c2)s1	37	57*	-3	1	0.9
Cc1nc2cc(NC(=O)N3c4ccccc4CC3C)ccc2o1 (stereo unspecified)	79*	41	5	1.3	0.9
N=c1c(-c2nc3ccccc3[nH]2)cc(C(=O)c2cccs2)nn1-c1ccc(Cl)cc1	·	·	·	1.1	·
O=C(Nc1ccc(-c2noc(CCc3ccccc3)n2)cc1)c1ccco1	23	72*	2	1.3	0.9
Oc1cc(NCc2cccnc2)ccc1-c1nc2ccccc2o1	38	61*	-9	1.7	0.8
N#Cc1c(N2CCCC2)nc(N)c2c(N)nc(N3CCCC3)cc12	50*	28	10	1.2	0.9
Cc1cccnc1NC(=O)Nc1ccc(F)cc1	98*	46	4	1.2	0.9
CCCc1cc(=O)n2[nH]c(-c3ccc(Br)cc3)cc2n1	112*	38	5	1.6	1
COc1cccc2c1OC1(C)CC2NC(=O)N1c1cccc(C(=O)Nc2ccc3c(c2)OCCO3)c1 (stereo unspecified)	5	35	-1	·	0.9
O=C(CN1CCN(c2ccccn2)CC1)Nc1cc(C(F)(F)F)ccc1Cl	0	-7	6	1.2	0.9
O=C(COc1ccccc1)Nc1nnc(-c2ccc(Cl)s2)o1	4	25	3	1.1	0.8
Cc1cccc(-c2nnc(-c3ccccc3)o2)c1	60*	46	2	1.5	0.9
O=C(Nc1ccc(CN2CCOCC2)cc1)c1cc2ccccc2o1	86*	10	-1	0.6	0.9
Cc1cc2c(C)nc(-c3ccccc3)nc2o1	58*	60*	·	2*	1
Cc1ccc(-c2cc(-c3ccccc3C)[nH]n2)c(O)c1	·	·	·	1.8	·
Cc1ccc(N2C(=O)c3ccccc3C2Nc2cccnc2)nc1 (stereo unspecified)	12	-3	4	1.1	0.9
O=C(Nc1nnc(C(F)(F)F)s1)c1ccc(N2C(=O)C3C4C=CC(C4)C3C2=O)cc1 (stereo unspecified)	·	·	·	1	·
COc1cc(-c2nnc3sc(-c4ccccn4)nn23)cc(OC)c1OC	-8	4	9	1	1
O=S(=O)(c1ccc(F)cc1)N1CCC(N2CCN(c3ccccc3)CC2)CC1	7	-4	11	1.1	0.9
CCOc1ccccc1NC1c2ccccc2C(=O)N1c1ccc(C)cn1 (stereo unspecified)	13	63*	3	1.1	0.9
CNC(=O)c1c(NC(=O)c2nc3ccccc3s2)sc2c1CCC2	72*	96*	11	1.9	0.9
Clc1ccc(OCc2nc(-c3ccncc3)no2)c(Br)c1	44	59*	-2	1.1	0.9
SMILES	SF1 activator	RORa activator	Ec RNAP inh	MT1-MMP txn act	TNAP act DEA
CN(C)c1ccccc1C(=O)c1ccccc1N(C)C	78*	79*	13	1.6	0.9
Cc1cccc(-c2onc3ccc(C4(C)OCCO4)cc23)c1	·	·	·	1.3	·
O=C(CSc1ncn[nH]1)c1ccc2c(c1)OCCO2	24	16	-5	1.4	0.9
CCC(=O)Nc1ccc2nc(C)n(CC(=O)Nc3ccccc3)c(=O)c2c1	3	-20	11	1	0.9
COc1cccc(C(=O)Nc2nnc(C(C)C)s2)c1	3	5	3	0.6	0.9
CCOc1ccc2nc(NC(=O)CSc3ccccc3)sc2c1	·	·	·	1.2	·
O=C(/C=C/Nc1cccc(F)c1)c1ccco1	·	·	·	1.2	·
Cc1csc(NC(=O)c2ccoc2C)n1	56*	38	8	1.5	0.9
Nc1c(-c2ccccc2)n[nH]c1-c1ccccc1	15	35	3	1.7	0.5
Cn1c(CNc2ccc(Cl)cc2)nc2ccccc21	59*	37	-1	1.6	0.9
Cc1ccc(NC(=O)Nc2cccs2)cc1	21	54*	4	1.5	1
CCOC(=O)c1sc2nc(NC(=O)c3cccs3)sc2c1C	48	60*	6	1.3	0.9

Screens as filed in PubChem BioAssay.
